Source: PubChem (several laboratories)
EBI2 block – antagonists of human EBI2 receptor; P32249; EBI2 beta-arrestin recruitment, luminescence, 7a,25-OHC stimulated; inhibition, % at 5 µM; 360,000 compounds, 0.81% hits; AID 651636; in the data active = inhibition above about 38%;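 also: enzyme fragment complementation signal reports receptor beta-arrestin coupling in cells; 0% = agonist plus DMSO wells and 100% = wells without agonist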
APJ agonist – agonists of human APJ apelin receptor | P35414 | CHO-K1 APJ PathHunter beta-arrestin, luminescence; 0% DMSO wells, 100% apelin | activation, % at 20 µM | 330,000 compounds, 0.11% hits;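 active = activation more than six SD over the plate average, tested at 20 µM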;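 also: 0% = DMSO alone and 100% = apelin-13 at 10 nM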
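assay system = CHO-K1 APJ beta-arrestin complementation cell line | input = cell density 1000 per well | dosing = compound 20 µM once, DMSO 1% | timing = compound 90 min 25 °C, reagent 1 h | measured by = luminescence from split beta-galactosidase complementation, Galacton Star/Emerald II substrate | read-out basis = APJ agonist activity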
CXCR6 inh – inhibitors of human CXCR6 receptor | O00574 | CHO-K1 PathHunter CXCR6 beta-arrestin, luminescence | inhibition, % at 20 µM | 360,000 compounds, 0.36% hits; in the data active = inhibition above about 34%, passing the limit was not always enough;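 also: antagonist mode with CXCL16 agonist at 10 nM final; 0% = 10 nM CXCL16 with DMSO and 100% = unstimulated wells without agonist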
Target sequence (O00574 whole entry, looked up): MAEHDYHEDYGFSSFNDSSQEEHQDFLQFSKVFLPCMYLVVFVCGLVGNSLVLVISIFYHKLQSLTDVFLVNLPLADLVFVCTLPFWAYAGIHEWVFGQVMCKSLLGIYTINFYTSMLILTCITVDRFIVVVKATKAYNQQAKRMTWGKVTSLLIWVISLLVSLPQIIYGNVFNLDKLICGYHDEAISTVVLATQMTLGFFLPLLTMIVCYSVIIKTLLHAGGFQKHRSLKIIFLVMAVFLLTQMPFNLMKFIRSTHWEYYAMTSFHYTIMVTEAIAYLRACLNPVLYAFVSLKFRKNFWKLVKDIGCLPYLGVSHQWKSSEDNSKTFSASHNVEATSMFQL
CCR6 antag – antagonists of human CCR6 receptor | P51684 | CHO-K1 CCR6 PathHunter beta-arrestin, luminescence, CCL20-stimulated | inhibition, % at 20 µM | 340,000 compounds, 0.49% hits;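 active = compounds whose inhibition of the agonist-driven luminescence signal at 20 µM reaches about 50%, limit read from the data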;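 also: cells stimulated with CCL20 at 14 nM final; plate controls were DMSO with CCL20 for no effect and DMSO without agonist for full effect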
APJ antagonist – antagonists of human APJ apelin receptor; P35414; CHO-K1 APJ beta-arrestin complementation, luminescence; inhibition, % at 20 µM; 330,000 compounds, 0.32% hits; AID 2521;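 active = inhibition above about 40% at 20 µM, limit read from the data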;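 also: cells challenged with 10 nM apelin-13 agonist together with compound; plate controls were apelin-13 plus DMSO wells for no effect and DMSO wells lacking apelin-13 for full effect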
m5-HT2A agonist – agonists of mouse serotonin 5-HT2A receptor (HTR2A); P35363; CHO-K1 mHTR2A beta-arrestin complementation, luminescence; percent of 30 µM serotonin response; activation, % at 7.6 µM; 360,000 compounds, 0.66% hits; AID 624169;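 active = activation above a run cutoff, the mean activation of all tested compounds plus 3 SD, cut at about 14% in these data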;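 also: 0% = plate median of compound wells and 100% = 30 µM serotonin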
EBI2 antag conf – confirmation of human EBI2 receptor antagonists. shares compounds with EBI2 block. 2,400 compounds, 29% hits. inhibition, % at 5 µM. AID 651997. EBI2 beta-arrestin luminescence, 7a,25-OHC antagonism;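 active = inhibition of at least 50%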
EBI2 agonist – counter-screen for EBI2 antagonists: EBI2 agonist activity | AID 652000 | 2,400 tested, under 10 active | shares compounds with EBI2 block | EBI2-expressing cells, agonist mode, luminescence, 60 min; 0% vehicle, 100% 7α,25-dihydroxycholesterol control | activation, % at 5 µM;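 active = activation of at least 50%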
bGal cs – counter-screen for EBI2 antagonists: E. coli beta-galactosidase inhibition | inhibition, % at 5 µM | purified beta-galactosidase, luminescent Galacton Star, 15 min | 2,400 compounds, 1% hits | shares compounds with EBI2 block;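 active = replicate-average signal at least 3 plate SD below neutral wells, shown as high inhibition, flagging enzyme-inhibiting false positives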;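 also: 0% = DMSO wells with enzyme and 100% = wells lacking enzyme; higher means stronger loss of beta-gal luminescence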
Starred values were filed as active, the others as inactive. In the library only some 2.1% were active in any assay of this set; here they are far more common.

Results for CC(C)c1ccccc1OCCNC(=O)c1cccnc1 ?
EBI2 block: -10; APJ agonist: -5; CXCR6 inh: 2; CCR6 antag: 6; APJ antagonist: 2; m5-HT2A agonist: 3

How did C/C=C1\NC(=O)[C@H](C)NC(=O)[C@@H](NC(=O)[C@@H](Cc2ccc(O)cc2)NC(=O)[C@@H](NC(=O)/C(C)=C/C)C(C)C)[C@@H](C)OC(=O)[C@H](CCCCc2ccc(O)cc2)NC(=O)[C@@H](CCC(=O)OC)NC1=O do in these assays?
EBI2 block: -4; CXCR6 inh: 2; m5-HT2A agonist: 1

Results for Cc1c(NS(=O)(=O)c2cc(C(=O)NCc3cccc(Cl)c3)ccc2Cl)c(=O)n(-c2ccccc2)n1C ?
EBI2 block: -14; CXCR6 inh: 3; CCR6 antag: -7; m5-HT2A agonist: -3

How did Cc1ccc2cc3cc(C(=O)N4CCN(Cc5ccccc5)CC4)sc3nc2c1 do in these assays?
EBI2 block: 80*; APJ agonist: -3; CXCR6 inh: 5; CCR6 antag: 0; APJ antagonist: -4; m5-HT2A agonist: -5; EBI2 antag conf: 53*; EBI2 agonist: 0; bGal cs: -17

Results for Cc1cc2c(c(=O)n1CC1CCCO1)C(c1ccc3c(c1)OCO3)C(C#N)=C(N)O2 (configuration not stated) ?
EBI2 block: -15; APJ agonist: -3; CXCR6 inh: 2; CCR6 antag: 0; APJ antagonist: 7; m5-HT2A agonist: 0

How did O=[N+]([O-])c1ccc(N/N=C/c2cn(-c3ccccc3)nc2-c2ccccc2)cc1 do in these assays?
EBI2 block: 44*; APJ agonist: -3; CXCR6 inh: 16; CCR6 antag: 29; APJ antagonist: 26; m5-HT2A agonist: 3; EBI2 antag conf: 17; EBI2 agonist: -1; bGal cs: 8

How did COc1ccccc1CNC(=O)C1CCN(S(=O)(=O)N2CCCCC2)CC1 do in these assays?
EBI2 block: -11; APJ agonist: 3; CXCR6 inh: 1; CCR6 antag: -6; APJ antagonist: 1; m5-HT2A agonist: 4

What do the screens show for `CCOc1ccc2oc(C(=O)Nc3cc(C)ccn3)c(C)c2c1`?
EBI2 block: 43*; APJ agonist: -2; CXCR6 inh: -1; CCR6 antag: 18; APJ antagonist: 6; m5-HT2A agonist: -5; EBI2 antag conf: 10; EBI2 agonist: -1; bGal cs: -10

What do the screens show for `COc1ccccc1-n1cc2c([N+](=O)[O-])cc([N+](=O)[O-])cc2n1`?
EBI2 block: 11; APJ agonist: -2; CXCR6 inh: 17; CCR6 antag: 33; APJ antagonist: -44; m5-HT2A agonist: -4

How did CCOc1ccc(NC(=S)Nc2cccc3cnccc23)cc1 do in these assays?
EBI2 block: 66*; APJ agonist: 1; CXCR6 inh: -8; CCR6 antag: 9; APJ antagonist: -56; m5-HT2A agonist: 0; EBI2 antag conf: 25; EBI2 agonist: 1; bGal cs: 7

What do the screens show for `O=[n+]1cc(-c2ccccc2)n([O-])c2c1CCC2`?
EBI2 block: -9; APJ agonist: -1; CXCR6 inh: 3; CCR6 antag: -6; APJ antagonist: -6; m5-HT2A agonist: 1

Results for Cc1ccccc1CSc1nnc(C)n1N ?
EBI2 block: 2; APJ agonist: -3; CXCR6 inh: -6; CCR6 antag: -1; APJ antagonist: -20; m5-HT2A agonist: 2

What do the screens show for `O=C(/C=C/c1ccc(OCCCF)cc1)NCc1ccc(Cl)cc1`?
EBI2 block: 50*; APJ agonist: -3; CXCR6 inh: 0; CCR6 antag: -8; APJ antagonist: 0; m5-HT2A agonist: 0; EBI2 antag conf: 36; EBI2 agonist: 0; bGal cs: 3

What do the screens show for `CSc1nc(C)cc(Oc2ccc(OCC(N)=O)nn2)n1`?
EBI2 block: -4; APJ agonist: -6; CXCR6 inh: -1; CCR6 antag: -4; APJ antagonist: -9; m5-HT2A agonist: 0

How did CCC1CSC(Nc2ccc(C(=O)/C=C/c3ccc(OC)c(OC)c3)cc2)=N1 (configuration not stated) do in these assays?
EBI2 block: 24; APJ agonist: -4; CXCR6 inh: -8; CCR6 antag: 4; APJ antagonist: 2; m5-HT2A agonist: -8

What do the screens show for `O=C(c1cc(-c2ccc(Br)cc2)n[nH]1)N1CCN(C(=O)c2ccccc2Br)CC1`?
EBI2 block: 84*; APJ agonist: 1; CXCR6 inh: -1; CCR6 antag: 6; APJ antagonist: -7; m5-HT2A agonist: 2; EBI2 antag conf: 52*; EBI2 agonist: 1; bGal cs: -15

How did NC(=O)CSc1nc2cc(Cl)ccc2c(=O)n1C1CCCCC1 do in these assays?
EBI2 block: 3; APJ agonist: 0; CXCR6 inh: 6; CCR6 antag: 14; APJ antagonist: -34; m5-HT2A agonist: -9

Results for O=C1C=C(c2ccc3ncccc3c2)C[C@@H](c2ccc3c(c2)OCO3)C1 ?
EBI2 block: 66*; APJ agonist: -3; CXCR6 inh: 3; CCR6 antag: 22; APJ antagonist: 11; m5-HT2A agonist: -3; EBI2 antag conf: 45; EBI2 agonist: -1; bGal cs: -4

How did O=C(O/N=C\c1ccc(N2CCCCC2)c([N+](=O)[O-])c1)c1ccc(Cl)cc1Cl do in these assays?
EBI2 block: 51*; APJ agonist: -3; CXCR6 inh: 11; CCR6 antag: 14; APJ antagonist: 13; m5-HT2A agonist: -8; EBI2 antag conf: 13; EBI2 agonist: 1; bGal cs: 7

Results for CCS(=O)(=O)N1CCN(C(=O)c2ccc(-c3ccccc3)cc2)CC1 ?
EBI2 block: 83*; APJ agonist: 1; CXCR6 inh: 1; CCR6 antag: -23; APJ antagonist: 8; m5-HT2A agonist: -4; EBI2 antag conf: 56*; EBI2 agonist: 0; bGal cs: -24
